Compounds with a hit are over-represented: about 2% of the library has one in this group of screens.
Furin inhibitor: human furin inhibitors, primary screen, biochemical, fluorescence intensity. P09958. inhibition, % at 20 µM or 30 µM. purified furin, fluorogenic substrate cleavage. hit rate 0.061% among 220,000; in the data active means inhibition above about 25%
Target sequence (P09958 108-714 limits assumed): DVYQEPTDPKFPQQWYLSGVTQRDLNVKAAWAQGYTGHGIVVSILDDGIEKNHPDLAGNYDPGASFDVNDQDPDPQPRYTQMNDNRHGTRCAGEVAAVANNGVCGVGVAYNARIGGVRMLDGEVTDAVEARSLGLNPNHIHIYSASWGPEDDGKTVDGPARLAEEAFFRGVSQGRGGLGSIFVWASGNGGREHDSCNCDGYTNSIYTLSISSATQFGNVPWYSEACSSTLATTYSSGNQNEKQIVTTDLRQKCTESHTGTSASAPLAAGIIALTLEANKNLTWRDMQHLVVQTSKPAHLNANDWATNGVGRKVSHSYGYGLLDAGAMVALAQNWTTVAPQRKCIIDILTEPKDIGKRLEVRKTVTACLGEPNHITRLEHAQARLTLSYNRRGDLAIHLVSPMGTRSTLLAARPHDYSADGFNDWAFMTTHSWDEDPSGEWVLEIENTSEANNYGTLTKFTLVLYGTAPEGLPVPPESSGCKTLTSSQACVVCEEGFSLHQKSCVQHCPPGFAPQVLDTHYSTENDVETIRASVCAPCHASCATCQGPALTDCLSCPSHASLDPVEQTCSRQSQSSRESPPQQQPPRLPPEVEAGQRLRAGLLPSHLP
Autophagy mod: autophagy modulators in MEF cells, primary screen, imaging, high-content, MEF GFP-LC3; MEF GFP-LC3 puncta imaging; test concentration mostly 10 µM; calls only at 10 µM (by protocol); hit rate 0.98% among 190,000; AID 463193, 2010;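 active means percentage of spot-positive cells more than 3 SD above its plate mean, without a fluorescence outlier flag or 80% toxicity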;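 further: spot-positive cell cutoff set from DMSO-treated cells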
Ins promoter up: insulin promoter activators in MIN6 cells, imaging, high-content screening, mouse beta cells; MIN6 insulin promoter-GFP reporter; hits give high values; z-score at 5 µM; hit rate 0.3% among 190,000; AID 1625, 2009;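 active means z-score above 3 at 5 µM with at least 500 cells counted in the well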
Dynein transport: inhibitors of GR-EGFP nuclear translocation, primary screen, dynein cargo transport inhibitor project, imaging, high-content, 3617.4 mouse cells; AID 1381, 2008; hit rate 0.47% among 220,000; z-score, hits read low; test concentration mostly 20 µM; stimulated with dexamethasone, 1 µM; hits give low values;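 active means plate z-score of nuclear minus cytoplasmic receptor signal below a set negative limit, without overly bright fluorescence or cell loss, cut at about -3.5 in these data, passing the limit was not always enough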;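 further: z-score of nuclear minus cytoplasmic ring GR-EGFP intensity difference per well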
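Medium: Induction medium lacking tetracycline, stripped serum | Probe or stimulus: 1.0 µM final dexamethasone stimulus | Schedule: 48 h induction, then 1 h compound, then 30 min agonist, 37 °C | Signal: Automated 10x imaging of fixed Hoechst-stained cells | Evaluation: Per-cell GR-EGFP intensity, nucleus versus surrounding cytoplasmic ring, well-averaged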
HSV augment: enhancers of HSV replication in host cells, fold increase, host cell viability; HSV replication augmentation in cells; maximum fold increase; hit rate 0.005% among 220,000; AID 1956, 2009; in the data active means maximum fold increase above about 1.5; tested in PC3 cells
Insulin prom inh: inhibitors of insulin promoter-driven GFP, primary screen, imaging, TRM-6 cells, eGFP reporter, cell count; hit rate 0.9% among 130,000; inhibition, % at 2 µM; reporter expression induced with tamoxifen;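 active means inhibition above the mean plus 3 SD, with well images judged a real hit on visual review, cut at about 60% in these data, passing the limit was not always enough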
Numbers without * were called inactive; i = inactive; ? = inconclusive; · = no result shown; + = active, no number.

SMILES	Furin inhibitor	Autophagy mod	Ins promoter up	Dynein transport	HSV augment	Insulin prom inh
CCC(C)(C)NC(=O)CCn1c(-c2ccccc2)cc(C(C)=O)c1C	-27.3	i	0.22	-0.199	·	-78.6
COCCCN(C(=S)Nc1c(C)cc(C)cc1C)C(C)c1ccccn1 (stereo not given)	-21.1	i	-0.38	0.0901	i	27.8
CS/C(=C/[N+](=O)[O-])Nc1cccc2c1C(C)CC2(C)C (stereo not given)	6.3	i	0.1	-1.59	i	·
O=C(CNC(=S)N(Cc1ccccc1)Cc1cccnc1)NCc1ccccc1	-17.6	i	0.2	0.713	i	33.3
CC(C)NS(=O)(=O)c1ccc(CCC(=O)Nc2ccc3c(c2)OCO3)cc1	-7.1	i	·	0.54	i	-478.6
Cc1ccc2c(c1)Oc1ccc(NC(=O)CCl)cc1C(=O)N2	-18.7	+	0.7	0.299	i	-200.0
CCS(=O)(=O)c1ccc2oc(SCC(=O)N3CCCCC3)nc2c1	-24.3	i	-0.46	-1.54	i	·
Cc1cccc(OCCNc2nc3c(c(=O)n(C)c(=O)n3C)n2C)c1	-16.6	i	4.22*	0.0602	i	-14.3
O=C(N/C(=C\c1cccs1)C(=O)N1CCOCC1)c1cccs1	-14.2	i	0.42	-0.524	i	77.8*
O=C1CN=C(Nc2ccccc2Cl)N1c1ccccc1	-7.4	i	1.13	0.357	i	-25.7
COc1ccc(NC(=O)C2CCN(C(=O)c3cccs3)CC2)c(OC)c1	-2.2	i	-0.18	-0.0869	i	16.2
CCc1ccc(-c2nc(CN3CCC(C(=O)NCCN(CC)c4ccccc4)CC3)c(C)o2)cc1	-16.9	i	-1.7	0.453	i	·
Cc1ccc(OCCC(=O)OCC(=O)Nc2cc(S(=O)(=O)N(C)C)ccc2C)cc1	-30.2	i	1.43	-0.84	i	-46.7
Cn1nc(-c2ccccc2)c2nc3ccccc3nc21	-9.7	+	1.8	-0.411	?	-150.0
COc1ccc(-c2cc(-c3ccccc3)c(C#N)c(S(C)=O)n2)cc1 (stereo not given)	-52.7	+	-3.49	-1.62	i	·
O=C(Nc1ccc(Cl)cc1C(=O)NCC1CCCO1)c1ccco1 (stereo not given)	-14.1	i	-0.01	0.483	i	75.0*
O=C(Cn1ncc2c(=O)oc3ccccc3c21)NC1CC1	-25.9	i	1.18	0.0237	i	·
CCOC(=O)c1c(NC(=O)COC(=O)CCS(=O)(=O)c2ccc(C)cc2)sc(C)c1C	-12.1	i	-0.11	-0.369	i	·
COc1cccc2sc(Nc3nnc(-c4ccc(F)cc4)o3)nc12	-26.9	i	·	-0.644	i	·
Cc1ccc(CNC(=O)c2ccc(COc3ccccc3)cc2)cc1	-4.8	i	-0.1	-0.284	i	-40.5
C(=N\Nc1ncnc2ccccc12)/c1ccccc1	-3.0	+	-0.95	1.06	i	77.8*
Cc1ccccc1C(=O)NC1CCN(C(=O)N2CCOCC2)CC1	-22.5	i	·	-0.269	i	75.0*
COc1cc(/C=N/Nc2nc(N3CCCC3)nc(N3CCCC3)n2)ccc1OCc1ccccc1F	-8.0	·	-0.28	1.79	i	·
Cc1ccc([N+](=O)[O-])cc1S(=O)(=O)N1CCNCC1	-16.5	i	-0.34	-0.356	i	-5.3
COC(=O)c1ccc(COC(=O)CNS(=O)(=O)c2ccc(C)cc2)cc1	-16.7	i	-0.18	-0.241	i	73.0*
SMILES	Furin inhibitor	Autophagy mod	Ins promoter up	Dynein transport	HSV augment	Insulin prom inh
CCCCCCOC(=O)C(C#N)c1nc2ccccc2nc1N1CCN(CC)CC1 (stereo not given)	-2.6	+	-0.41	-0.84	i	-3.0
Cc1ccc(CNCC(O)(c2ccccc2)c2ccc(Cl)cc2)cc1 (stereo not given)	-2.6	+	-1.29	-0.263	i	0.0
COc1ccc(C(=O)N(C)Cc2ccccc2)cc1Br	-16.5	i	-0.4	0.277	i	·
CC(C)(C)NC(=O)NC(=O)CN1CCN(S(=O)(=O)c2ccc3c(c2)OCCO3)CC1	-17.3	·	1.33	1.83	i	·
CCn1nc(Cc2cccc3ccccc23)c(C#N)c1N	·	·	·	·	i	·
N#Cc1c(-c2ccccc2F)cc(C2CC2)nc1SCC(=O)c1cccs1	1.6	+	1.32	-0.94	?	·
O=C(c1ccccc1)c1ccc(OCCCCN2CCCCC2)cc1	-10.0	i	-0.95	-0.49	i	-62.1
CCCNc1ncccc1C(N)=O	-13.9	i	-0.5	2.66	i	60.6*
Cc1cccc(N2C(=O)C3C4C=CC(C5CC45)C3C2=O)n1 (stereo not given)	-3.9	·	-0.13	1.38	i	·
Cn1cc(SCC(=O)O)c2ccccc21	-14.6	i	·	1.12	i	83.3*
CC(C)C(=O)c1cc2c(cc1NC(=O)c1ccccc1)OCCO2	-7.9	i	·	1.46	i	88.6*
O=C(CCS(=O)(=O)c1ccc(Br)cc1)N1CCN(c2ccccc2)CC1	-7.6	+	0.26	-0.254	i	·
Clc1ccc(/C=N/c2c(-c3ccc(Cl)cc3)nc3n2CCS3)cc1	-18.9	+	-0.47	0.158	i	-7.0
CCOC(=O)c1csc(NC(=O)c2cc(=O)c3ccccc3o2)n1	-13.6	i	-0.3	-0.496	i	·
CCc1ccccc1NC(=O)COc1ccc(C(=S)N2CCCC2)cc1	0.2	i	1.18	1.39	i	·
CN(C(=O)CSc1nc2c(cnn2-c2ccccc2)c(=O)[nH]1)C1CCS(=O)(=O)C1 (stereo not given)	-19.1	i	-0.15	0.111	i	·
Cc1cc(/C=C2\SC(=S)N(Cc3ccco3)C2=O)c(C)n1-c1ccccc1	7.3	+	1.24	-2.11	?	-222.6
Cn1cc(-c2nc3ccccc3[nH]2)c2ccccc21	-23.5	i	0.8	-0.107	i	100.0*
COc1cc(/C=C2\SC(=S)N(Nc3ncc(C(F)(F)F)cc3Cl)C2=O)ccc1O	-6.5	i	-0.21	-0.297	?	48.6
COc1ccc(C(=O)N2CCC(n3nnc4cc(F)ccc43)CC2)cc1OC	-16.0	+	0.35	-0.438	i	·
CCN(CC)c1cc(C)c2cc(NC(=O)c3cccs3)ccc2n1	-4.9	+	0.37	-0.41	i	-28.6
CCCn1c(SCC(=O)N2CCCC(C)C2)nnc1-c1ccccn1 (stereo not given)	-10.7	i	-0.24	-0.248	i	·
CN(C)c1ccc(/C=C2\SC(=S)N(Nc3ncc(C(F)(F)F)cc3Cl)C2=O)cc1	-25.2	+	·	-5.01	?	-62.8

High-throughput results (PubChem BioAssay)
